Assay results published in PMC9124159 (Molecular Diversity, 2022).
Values after ≈ are worked out from the molar mass of the structure shown. Values joined by “and” are separate entries in the source; they are usually repeats but may differ in a detail not shown here. Equal entries are not always repeated. “Also recorded” adds a separate entry of the source. Where two headings read alike, the source gives them in different places.

Key:
[1] = system: GFP reporter strain of Mtb (Mtb pMSp12: GFP); type: cell-based, Mycobacterium tuberculosis
[2] = system: BJ-5ta (hTERT immortalized Human skin fibroblasts); test: MTT cytotoxicity assay, BJ-5ta cells; type: cell-based; settings: BJ-5ta, 48 h, MTT
Procedure, shortened: (§1)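 BJ-5ta fibroblasts seeded at 1.8 × 10⁴ cells/well, 24 h at 37 °C, 5% CO2. Then exposed 48 h to test compound at 1, 5 or 10 µM in 0.15% DMSO, 3 technical repeats. Dead-cell control was 0.2% Triton X-100 for 15 min. After PBS rinses, MTT 0.5 mg/ml final for 4 h, formazan dissolved in DMSO. A560 minus A630, DMSO-blank-corrected, % of untreated cells; mean ± SD.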

[3] = MTT cytotoxicity assay, BJ-5ta cells; type: cell-based, Human; settings: human, BJ-5ta cells (hTERT immortalized human skin fibroblasts)
Procedure, shortened: as §1

Vero cell line = test: MTT cytotoxicity assay, Vero cells; type: cell-based; settings: 48 h
Procedure, shortened: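 Vero cells plated at 3.0 × 10³ cells/well, 24 h at 37 °C, 5% CO2. Then 48 h exposure to test compound at 1, 5 or 10 µM in 0.15% DMSO, triplicate technical repeats. Positive control was 0.2% Triton X-100 for 15 min. Cells PBS-rinsed, MTT 0.5 mg/ml final for 4 h, formazan dissolved in DMSO. Absorbance 560 nm against 630 nm background; survival vs untreated cells; SD, n = 3.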

H37Rv strain of Mtb = H37Rv strain of Mtb in vitro; cited from earlier work

Row | Molecule | MIC90 [1] | also measured
1 | Brc1ccc(Nc2ncnc3[nH]ccc23)cc1 [Compound 10, N-(4-bromophenyl)-7H-pyrrolo[2,3-d]pyrimidin-4-amine] | 3.9 µM and 3.90 µM | 
2 | c1nc(Nc2ccc(N3CCOCC3)cc2)c2cc[nH]c2n1 [Compound 15, N-(4-morpholinophenyl)-7H-pyrrolo[2,3-d]pyrimidin-4-amine] | 3.906 µM and 3.90 µM | 
3 | c1ccc(Nc2ncnc3[nH]ccc23)cc1 [Compound 1, N-phenyl-7H-pyrrolo[2,3-d]pyrimidin-4-amine] | 62.5 µM (≈ 13.1 µg/mL) | 
4 | Fc1cccc(Nc2ncnc3[nH]ccc23)c1 [Compound 3, N-(3-fluorophenyl)-7H-pyrrolo[2,3-d]pyrimidin-4-amine] | > 125 µM | 
5 | CC(C)OCCCNc1ncnc2[nH]ccc12 [Compound 27, N-(3-isopropoxypropyl)-7H-pyrrolo[2,3-d]pyrimidin-4-amine] | 125 µM (≈ 29.3 µg/mL) | 
6 | N-(3-(trifluoromethyl)phenyl)-7,7a-dihydro-1H-pyrrolo[2,3-d]pyrimidin-4-amine [Compound 4] | 62.5 µM | 
7 | c1ccc(Oc2ccc(Nc3ncnc4[nH]ccc34)cc2)cc1 [Compound 11, N-(4-phenoxyphenyl)-7H-pyrrolo[2,3-d]pyrimidin-4-amine] | 0.488 µM (≈ 0.148 µg/mL) | Cytotoxicity (in words) [2]: weakly cytotoxic; also recorded: weak cytotoxicity; viability at 48 h, 1 µM [3]: 115%; MIC90 ([1]; […], no unit printed in the conclusion): 0.488; Cytotoxicity (in words) (Vero cell line): no potential cytotoxicity risk; Cytotoxicity (in words) (Vero cell line; listed as N-(4-phenoxy phenyl)-7H-pyrrolo[2,3-d]pyrimidin-4-amine): non-cytotoxic; Cell viability reduction (Vero cell line; highest concentration tested (1, 5, 10 µM tested)): no cell viability reduction observed
8 | c1ccc(CCCNc2ncnc3[nH]ccc23)cc1 [Compound 22, N-(3-phenylpropyl)-7H-pyrrolo[2,3-d]pyrimidin-4-amine] | 14.45 µM (≈ 3.65 µg/mL) | 
9 | CO[C@H]1/C=C/O[C@@]2(C)Oc3c(C)c(O)c4c(O)c(c(/C=N/N5CCN(C)CC5)c(O)c4c3C2=O)NC(=O)/C(C)=C\C=C\[C@H](C)[C@H](O)[C@@H](C)[C@@H](O)[C@@H](C)[C@H](OC(C)=O)[C@@H]1C [RF, rifampicin] |  | MIC (H37Rv strain of Mtb): 0.09 µM (≈ 0.0741 µg/mL)
10 | c1ccc(CCCCNc2ncnc3[nH]ccc23)cc1 [Compound 23, N-(4-phenylbutyl)-7H-pyrrolo[2,3-d]pyrimidin-4-amine] | 3.713 µM and 3.71 µM | 
11 | OCCNCCNc1ncnc2[nH]ccc12 [Compound 26, 2-((2-((7H-pyrrolo[2,3-d]pyrimidin-4-yl)amino)ethyl)amino)ethan-1-ol] | 125 µM (≈ 27.7 µg/mL) | 
12 | N-(3-nitrophenyl)-7H-pyrrolo[2,3-d]pyrimidin-4-amine [Compound 13] | 62.5 µM | 
13 | N-(3-morpholinopropyl)-7H-pyrrolo[2,3-d]pyrimidin-4-amine [Compound 28] | 125 µM | 
14 | N-(2-methoxy-4-nitrophenyl)-7H-pyrrolo[2,3-d]pyrimidin-4-amine [Compound 14] | > 125 µM | 
